Data taken from ChEMBL document CHEMBL2321868, “The discovery of novel potent trans-3,4-disubstituted pyrrolidine inhibitors of the human aspartic protease renin from in silico three-dimensional (3D) pharmacophore searches” (J Med Chem, 2013).
Active and inactive are the calls of the source. No cut-off for these calls is given here.

Columns and labels:
Rattus norvegicus [1] = assay: Antihypertensive activity in double transgenic rat overexpressing human renin and angiotensinogen assessed as reduction in mean arterial pressure at 6 to 30 mg/kg, po after 12 hrs; type: functional, organism-based; settings: Artery
How it was run: (§1)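 Double-transgenic rats overexpressing human renin and human angiotensinogen, with telemetry. Each received a single oral dose of 6 or 30 mg/kg. The read-out was mean arterial pressure, reported as the peak change from dosing.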

Rattus norvegicus [2] = assay: Antihypertensive activity in double transgenic rat overexpressing human renin and human angiotensinogen assessed as reduction in mean arterial pressure at 30 mg/kg, po; type: functional, Artery; how it was run: as §1
[3] = Cmax in jugular vein cannulated Sprague-Dawley rat at 6 mg/kg, po by HPLC-MS analysis; type: ADME, organism-based; set-up: dose 6 mg/kg, route oral; settings: in vivo
How it was run: (§2)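 Cannulated, fed Sprague–Dawley rats were given 2 mg/kg intravenously and 6 mg/kg orally. Oral bioavailability came from the two routes. t1/2, plasma clearance and Vdss were estimated. Oral Cmax and AUC were taken over 0–24 h.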

[4] = Volume of distribution at steady state in jugular vein cannulated Sprague-Dawley rat at 2 mg/kg, iv by HPLC-MS analysis; type: ADME, organism-based; set-up: dose 2 mg/kg, route intravenous; settings: in vivo, read-out: Vdss; how it was run: as §2
[5] = Oral bioavailability in jugular vein cannulated Sprague-Dawley rat at 6 mg/kg by HPLC-MS analysis; type: ADME, organism-based; settings: in vivo; how it was run: as §2
[6] = Half life in jugular vein cannulated Sprague-Dawley rat at 2 mg/kg, iv by HPLC-MS analysis; type: ADME, organism-based; set-up: dose 2 mg/kg, route intravenous; settings: in vivo; how it was run: as §2
[7] = target: Voltage-gated inwardly rectifying potassium channel KCNH2 (Homo sapiens, UniProt Q12809); assay: Inhibition of human ERG by dofetilide binding assay
How it was run: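 hERG affinity from an in vitro dofetilide binding assay. The IC50 is the mean of two independent measurements.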

[8] = target: 5-hydroxytryptamine receptor 2B (Homo sapiens, UniProt P41595); assay: Inhibition of 5-HT2B (unknown origin)
[9] = target: T1, 5-hydroxytryptamine receptor 1A (Homo sapiens, UniProt P08908); assay: Inhibition of 5-HT1A (unknown origin)
T1 sequence (P08908 whole entry): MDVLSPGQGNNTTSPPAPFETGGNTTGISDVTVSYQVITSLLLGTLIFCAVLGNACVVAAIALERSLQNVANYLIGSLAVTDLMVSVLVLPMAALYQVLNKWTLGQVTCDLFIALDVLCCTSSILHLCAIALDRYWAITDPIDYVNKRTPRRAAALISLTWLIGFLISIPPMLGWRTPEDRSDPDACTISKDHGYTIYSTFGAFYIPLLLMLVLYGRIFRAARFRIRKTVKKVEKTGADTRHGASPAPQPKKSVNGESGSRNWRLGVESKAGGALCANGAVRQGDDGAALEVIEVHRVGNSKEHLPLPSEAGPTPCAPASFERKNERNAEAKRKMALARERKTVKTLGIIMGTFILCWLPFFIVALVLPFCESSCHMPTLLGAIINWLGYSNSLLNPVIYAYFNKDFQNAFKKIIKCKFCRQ

Beta-secretase 2 = target: T2, Beta-secretase 2 (Homo sapiens, UniProt Q9Y5Z0); assay: Inhibition of human recombinant BACE-2 expressed in baculovirus-infected insect sf9 cells using RE( EDANS)-EVNLDAEF-K(DABSYL)-R as substrate incubated for 1 hr prior to substrate addition measured after 1 hr by FRET-based enzymatic assay
T2 sequence (Q9Y5Z0 whole entry): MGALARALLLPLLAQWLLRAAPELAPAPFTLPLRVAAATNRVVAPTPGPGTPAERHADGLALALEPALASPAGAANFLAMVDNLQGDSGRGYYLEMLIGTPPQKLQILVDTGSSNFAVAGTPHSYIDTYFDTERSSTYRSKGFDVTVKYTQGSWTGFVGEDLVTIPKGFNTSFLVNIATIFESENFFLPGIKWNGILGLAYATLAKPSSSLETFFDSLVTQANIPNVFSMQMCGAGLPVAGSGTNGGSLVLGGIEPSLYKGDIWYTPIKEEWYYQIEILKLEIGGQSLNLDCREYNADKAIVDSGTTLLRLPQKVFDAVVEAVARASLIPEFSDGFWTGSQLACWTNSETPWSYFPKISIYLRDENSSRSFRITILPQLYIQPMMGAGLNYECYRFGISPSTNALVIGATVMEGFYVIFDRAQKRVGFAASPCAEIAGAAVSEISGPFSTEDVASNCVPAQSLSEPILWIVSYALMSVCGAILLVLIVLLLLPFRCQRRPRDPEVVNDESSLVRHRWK

Gastricsin = target: T3, Gastricsin (Homo sapiens, UniProt P20142); assay: Inhibition of human recombinant pepsin C expressed in Escherichia coli using Dabcyl-E-R-Nle-F-L-S-F-P-EDANS as substrate incubated for 1 hr prior to substrate addition measured after 1 hr by FRET-based enzymatic assay
T3 sequence (P20142 whole entry): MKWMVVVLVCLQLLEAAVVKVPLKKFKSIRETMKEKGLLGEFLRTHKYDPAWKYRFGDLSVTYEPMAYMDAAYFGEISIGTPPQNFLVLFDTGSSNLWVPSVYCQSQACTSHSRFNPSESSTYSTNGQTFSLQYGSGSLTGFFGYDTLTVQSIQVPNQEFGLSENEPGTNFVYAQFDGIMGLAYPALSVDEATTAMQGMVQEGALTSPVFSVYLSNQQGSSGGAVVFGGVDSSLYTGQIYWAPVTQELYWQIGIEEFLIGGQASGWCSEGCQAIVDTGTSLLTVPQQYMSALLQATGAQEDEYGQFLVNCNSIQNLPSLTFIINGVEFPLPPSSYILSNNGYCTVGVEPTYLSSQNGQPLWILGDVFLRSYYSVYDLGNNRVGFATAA

Cathepsin E = target: T4, Cathepsin E (Homo sapiens, UniProt P14091); assay: Inhibition of human recombinant cathepsin-E expressed in Escherichia coli using Ac- E-D(EDANS)-KPILFFRLG-K(Dabcyl)-E-Amid as substrate incubated for 1 hr prior to substrate addition measured after 1 hr by FRET-based enzymatic assay
T4 sequence (P14091 whole entry): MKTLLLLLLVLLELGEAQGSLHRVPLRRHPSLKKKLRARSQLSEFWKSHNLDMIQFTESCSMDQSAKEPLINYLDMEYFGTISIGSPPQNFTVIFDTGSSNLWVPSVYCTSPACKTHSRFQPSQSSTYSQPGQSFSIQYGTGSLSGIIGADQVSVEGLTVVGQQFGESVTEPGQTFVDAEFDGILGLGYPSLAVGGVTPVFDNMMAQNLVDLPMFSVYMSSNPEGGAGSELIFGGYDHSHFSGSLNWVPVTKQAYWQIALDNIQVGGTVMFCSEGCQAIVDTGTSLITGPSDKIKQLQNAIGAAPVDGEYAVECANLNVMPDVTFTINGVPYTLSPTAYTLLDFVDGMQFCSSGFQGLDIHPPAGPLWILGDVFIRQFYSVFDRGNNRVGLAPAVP

Cathepsin D = Cathepsin D (Homo sapiens, UniProt P07339); assay: Inhibition of human recombinant cathepsin-D expressed in baculovirus-infected insect sf9 cells using Ac- E-D(EDANS)-KPILFFRLG-K(Dabcyl)-E-Amid as substrate incubated for 1 hr prior to substrate addition measured after 1 hr by FRET-based enzymatic assay
Rattus norvegicus [10] = assay: Antihypertensive activity in double transgenic rat overexpressing human renin and human angiotensinogen assessed as reduction in mean arterial pressure at 6 mg/kg, po; type: functional, Artery; how it was run: as §1

Voltage-gated inwardly rectifying potassium channel KCNH2, sequence (Q12809 whole entry): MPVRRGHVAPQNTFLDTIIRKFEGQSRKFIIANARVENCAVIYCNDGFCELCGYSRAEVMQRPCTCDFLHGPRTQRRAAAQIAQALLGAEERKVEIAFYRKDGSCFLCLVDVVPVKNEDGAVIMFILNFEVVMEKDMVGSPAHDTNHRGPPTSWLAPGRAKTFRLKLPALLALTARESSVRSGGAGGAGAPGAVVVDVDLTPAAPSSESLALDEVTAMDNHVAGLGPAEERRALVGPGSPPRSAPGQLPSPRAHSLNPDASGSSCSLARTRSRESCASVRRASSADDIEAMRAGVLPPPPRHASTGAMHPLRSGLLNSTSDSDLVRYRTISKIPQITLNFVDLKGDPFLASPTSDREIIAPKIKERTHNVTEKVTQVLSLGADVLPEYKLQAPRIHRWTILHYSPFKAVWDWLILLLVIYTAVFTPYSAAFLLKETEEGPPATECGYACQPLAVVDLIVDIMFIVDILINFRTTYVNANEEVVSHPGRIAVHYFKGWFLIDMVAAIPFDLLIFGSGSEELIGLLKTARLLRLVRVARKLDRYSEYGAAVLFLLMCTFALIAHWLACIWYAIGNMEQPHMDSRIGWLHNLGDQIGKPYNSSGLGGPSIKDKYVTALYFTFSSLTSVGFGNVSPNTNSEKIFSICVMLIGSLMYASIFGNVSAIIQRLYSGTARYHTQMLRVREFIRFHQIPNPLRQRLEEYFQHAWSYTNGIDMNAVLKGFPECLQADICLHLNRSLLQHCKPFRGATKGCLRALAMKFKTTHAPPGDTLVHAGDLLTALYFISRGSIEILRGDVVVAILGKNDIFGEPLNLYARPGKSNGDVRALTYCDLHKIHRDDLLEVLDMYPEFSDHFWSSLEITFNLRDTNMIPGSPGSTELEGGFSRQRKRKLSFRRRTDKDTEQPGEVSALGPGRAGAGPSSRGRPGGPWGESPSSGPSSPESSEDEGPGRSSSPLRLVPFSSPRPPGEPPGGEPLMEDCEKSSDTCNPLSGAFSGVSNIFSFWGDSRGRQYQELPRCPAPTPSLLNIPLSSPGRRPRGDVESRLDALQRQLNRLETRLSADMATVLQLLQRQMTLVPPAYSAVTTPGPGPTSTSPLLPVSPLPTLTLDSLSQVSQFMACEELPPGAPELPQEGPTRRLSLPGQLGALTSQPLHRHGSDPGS
5-hydroxytryptamine receptor 2B, sequence (P41595 whole entry): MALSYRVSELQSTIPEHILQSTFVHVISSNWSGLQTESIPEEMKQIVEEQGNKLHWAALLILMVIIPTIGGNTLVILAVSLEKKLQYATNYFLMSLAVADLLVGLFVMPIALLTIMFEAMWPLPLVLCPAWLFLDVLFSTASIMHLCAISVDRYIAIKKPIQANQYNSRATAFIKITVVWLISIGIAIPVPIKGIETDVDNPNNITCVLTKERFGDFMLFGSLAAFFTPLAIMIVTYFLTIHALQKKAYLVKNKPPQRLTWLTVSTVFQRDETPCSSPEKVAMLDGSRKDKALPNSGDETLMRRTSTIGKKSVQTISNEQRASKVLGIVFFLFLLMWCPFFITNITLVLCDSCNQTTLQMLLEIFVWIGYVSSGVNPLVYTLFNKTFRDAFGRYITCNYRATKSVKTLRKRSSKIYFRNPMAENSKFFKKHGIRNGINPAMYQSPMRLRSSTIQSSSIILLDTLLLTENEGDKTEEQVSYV
Cathepsin D, sequence (P07339 65-162 limits assumed): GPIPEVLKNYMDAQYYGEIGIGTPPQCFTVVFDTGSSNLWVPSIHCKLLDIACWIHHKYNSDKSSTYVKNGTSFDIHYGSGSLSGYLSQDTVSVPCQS
Cathepsin D, sequence (P07339 169-412 limits assumed): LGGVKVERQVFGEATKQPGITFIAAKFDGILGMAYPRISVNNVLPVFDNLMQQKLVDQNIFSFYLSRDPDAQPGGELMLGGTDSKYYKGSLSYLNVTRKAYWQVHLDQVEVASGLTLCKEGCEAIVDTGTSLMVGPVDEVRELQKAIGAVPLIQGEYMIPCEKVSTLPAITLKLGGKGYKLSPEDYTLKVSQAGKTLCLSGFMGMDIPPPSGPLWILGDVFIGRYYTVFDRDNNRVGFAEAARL

Cmax [3]: 1310 nM
Vd [4]: 2.8 L/kg
bioavailability [5]: 53%
half-life [6]: 2 h
IC50 [8]: > 1 µM
IC50 [9]: > 1 µM
IC50 (Beta-secretase 2): > 30 µM
IC50 (Gastricsin): > 30 µM
IC50 (Cathepsin E): > 30 µM
IC50 (Cathepsin D): > 30 µM
Compound: COCCCOc1cc(C(=O)N(C[C@@H]2CNC[C@H]2Cc2ccccc2)C(C)C)ccc1OC.Cl
Activity (Rattus norvegicus [1]): Active
Activity (Rattus norvegicus [2]): 35 mmHg
IC50 [7]: 14.5 µM
Activity (Rattus norvegicus [10]): 15 mmHg
